According to ChEMBL document CHEMBL1141716, “Discovery and optimization of substituted piperidines as potent, selective, CNS-penetrant alpha4beta2 nicotinic acetylcholine receptor potentiators” (Bioorg Med Chem Lett, 2008):
pEC50: −log10 of the molar value. Values belong to the compound of their own block, whether it stands above or below them. Active and inactive are the calls of the source. The calls are words filed in the database; no cut-off is given here.

Assays:
[1] = target: T1, Neuronal acetylcholine receptor; alpha4/beta2 (Homo sapiens, UniProt P17787+P43681); assay: Activation of human alpha4beta2 nAChR assessed as potentiation of submaximal response to nicotine induced current
T1 sequence (P17787 whole entry): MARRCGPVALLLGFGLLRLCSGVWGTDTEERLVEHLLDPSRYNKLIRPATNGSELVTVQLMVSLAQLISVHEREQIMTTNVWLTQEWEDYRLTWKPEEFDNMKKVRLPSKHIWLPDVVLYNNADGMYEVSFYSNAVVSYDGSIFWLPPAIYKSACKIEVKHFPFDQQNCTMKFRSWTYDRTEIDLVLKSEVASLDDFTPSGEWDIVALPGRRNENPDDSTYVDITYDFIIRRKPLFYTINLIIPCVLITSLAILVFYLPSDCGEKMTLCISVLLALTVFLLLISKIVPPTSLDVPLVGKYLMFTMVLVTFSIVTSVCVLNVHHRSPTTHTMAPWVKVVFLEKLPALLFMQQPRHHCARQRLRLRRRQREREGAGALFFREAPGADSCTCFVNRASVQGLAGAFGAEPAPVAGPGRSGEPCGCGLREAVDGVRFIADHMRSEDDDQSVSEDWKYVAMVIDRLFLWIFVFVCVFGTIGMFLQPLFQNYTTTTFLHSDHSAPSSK
T1 sequence (P43681 whole entry): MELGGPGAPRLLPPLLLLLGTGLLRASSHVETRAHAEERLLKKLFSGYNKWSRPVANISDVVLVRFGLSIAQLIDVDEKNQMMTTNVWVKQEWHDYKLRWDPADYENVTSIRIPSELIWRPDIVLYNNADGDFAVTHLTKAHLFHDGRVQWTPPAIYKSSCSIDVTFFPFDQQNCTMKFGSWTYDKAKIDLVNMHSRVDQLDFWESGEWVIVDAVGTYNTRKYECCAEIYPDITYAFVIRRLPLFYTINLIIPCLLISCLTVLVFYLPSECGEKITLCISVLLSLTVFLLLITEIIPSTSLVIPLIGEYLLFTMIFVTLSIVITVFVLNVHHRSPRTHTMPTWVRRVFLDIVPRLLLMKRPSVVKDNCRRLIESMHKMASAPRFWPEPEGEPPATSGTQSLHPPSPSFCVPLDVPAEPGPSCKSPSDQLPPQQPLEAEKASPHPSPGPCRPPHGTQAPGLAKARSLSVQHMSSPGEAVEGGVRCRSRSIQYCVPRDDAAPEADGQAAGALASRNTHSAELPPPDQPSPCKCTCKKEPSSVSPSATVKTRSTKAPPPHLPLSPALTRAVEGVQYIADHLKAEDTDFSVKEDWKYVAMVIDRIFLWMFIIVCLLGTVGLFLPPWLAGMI
In short: (§1)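 Fluorescence-based functional assay; compounds first screened at 10 µM for increase of the fluorescent response to an EC₁₂ concentration of nicotine, actives then run dose–response; EC₅₀ and peak response recorded, efficacy expressed as % of maximal nicotine response; average of n ≥ 2.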

[2] = target: T1, Neuronal acetylcholine receptor; alpha4/beta2; assay: Activation of human alpha4beta2 nAChR assessed as potentiation of submaximal response to […] relative to maximal nicotine response; type: protein-complex assay; in short: as §1
[3] = target: Neuronal acetylcholine receptor; alpha3/beta4 (Homo sapiens, UniProt P30926+P32297); assay: Activation of human alpha3beta4 nAChR assessed as potentiation of submaximal response to nicotine induced current; type: protein-complex assay; in short: as §1
Sequence of Neuronal acetylcholine receptor; alpha3/beta4 (P30926 whole entry): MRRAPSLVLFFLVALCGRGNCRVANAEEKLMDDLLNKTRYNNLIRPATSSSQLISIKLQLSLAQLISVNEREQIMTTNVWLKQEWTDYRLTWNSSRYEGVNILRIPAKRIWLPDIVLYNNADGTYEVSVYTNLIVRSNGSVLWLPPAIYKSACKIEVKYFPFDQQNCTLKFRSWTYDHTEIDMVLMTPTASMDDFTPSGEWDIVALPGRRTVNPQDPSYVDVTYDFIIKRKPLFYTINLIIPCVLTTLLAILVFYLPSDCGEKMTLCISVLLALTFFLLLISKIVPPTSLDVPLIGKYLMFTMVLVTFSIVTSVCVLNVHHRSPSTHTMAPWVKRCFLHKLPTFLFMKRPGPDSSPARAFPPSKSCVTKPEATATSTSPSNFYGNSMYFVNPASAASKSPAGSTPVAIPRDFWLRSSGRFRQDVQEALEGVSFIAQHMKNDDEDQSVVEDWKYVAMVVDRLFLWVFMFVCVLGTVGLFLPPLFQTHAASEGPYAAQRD
Sequence of Neuronal acetylcholine receptor; alpha3/beta4 (P32297 whole entry): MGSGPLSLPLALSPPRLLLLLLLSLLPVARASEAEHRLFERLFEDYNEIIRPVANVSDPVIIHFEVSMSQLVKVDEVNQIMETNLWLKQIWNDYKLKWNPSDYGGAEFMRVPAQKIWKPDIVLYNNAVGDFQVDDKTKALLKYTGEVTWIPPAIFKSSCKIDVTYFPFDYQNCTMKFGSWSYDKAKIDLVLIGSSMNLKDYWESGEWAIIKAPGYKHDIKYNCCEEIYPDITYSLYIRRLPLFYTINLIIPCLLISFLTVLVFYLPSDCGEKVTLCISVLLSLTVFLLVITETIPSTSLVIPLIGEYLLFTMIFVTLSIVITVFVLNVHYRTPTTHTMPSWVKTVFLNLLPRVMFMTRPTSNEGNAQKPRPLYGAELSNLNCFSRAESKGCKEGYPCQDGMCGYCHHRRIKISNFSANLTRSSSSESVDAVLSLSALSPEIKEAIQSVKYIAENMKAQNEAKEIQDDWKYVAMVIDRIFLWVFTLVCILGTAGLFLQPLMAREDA

[4] = target: Neuronal acetylcholine receptor; alpha3/beta2 (Homo sapiens, UniProt P17787+P32297); assay: Activation of human alpha3beta2 nAChR assessed as potentiation of submaximal response to nicotine induced current; in short: as §1
Sequence of Neuronal acetylcholine receptor; alpha3/beta2 (P17787 whole entry): as the sequence (P17787 whole entry) above
Sequence of Neuronal acetylcholine receptor; alpha3/beta2 (P32297 whole entry): as the sequence (P32297 whole entry) above

[5] = Drug level in Sprague-Dawley rat brain at 5 mg/kg, ip after 1 hr; type: ADME, organism-based; parameters: dose 5 mg/kg, route intraperitoneal; conditions: read-out: Drug uptake
In short: (§2)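 Rats dosed ip at 5 mg/kg in DMSO; sacrificed at 1 h; plasma, brain and CSF collected and drug concentrations measured.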

[6] = Drug level in Sprague-Dawley rat CSF at 5 mg/kg, ip after 1 hr; type: ADME, organism-based, Cerebrospinal fluid; parameters: dose 5 mg/kg, route intraperitoneal; conditions: read-out: Drug uptake; in short: as §2
[7] = Plasma concentration in Sprague-Dawley rat at 5 mg/kg, ip after 1 hr; type: ADME, organism-based; parameters: dose 5 mg/kg, route intraperitoneal; in short: as §2
[8] = tested on: MDR1; assay: Permeability efflux ratio in MDR1 expressing pig LLC-PK1 cells; type: ADME, cell-based, Sus scrofa
[9] = target: T1, Neuronal acetylcholine receptor; alpha4/beta2; assay: Displacement of [3H]cytisine from human alpha4beta2 nAChR at =>30 uM; type: protein-complex assay
[10] = target: Neuronal acetylcholine receptor; alpha4/beta2 (Rattus norvegicus) (UniProt P09483+P12390); assay: Activation of rat alpha4beta2 nAChR expressed in HEK293 cells assessed as potentiation of acetylcholine-induced current by whole cell patch clamp; type: cell-based
In short: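 Whole-cell patch-clamp with fast-flow perfusion under physiological ionic conditions; acetylcholine as agonist, holding potential −80 mV; compound also applied alone to check for evoked inward currents.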

[11] = target: Neuronal acetylcholine receptor; alpha4/beta2 (Rattus norvegicus, UniProt P09483+P12390); assay: Activation of rat alpha4beta2 nAChR by fluorescence assay; type: protein-complex assay
Sequence of Neuronal acetylcholine receptor; alpha4/beta2 (Rattus norvegicus, UniProt P09483+P12390) (P09483 whole entry): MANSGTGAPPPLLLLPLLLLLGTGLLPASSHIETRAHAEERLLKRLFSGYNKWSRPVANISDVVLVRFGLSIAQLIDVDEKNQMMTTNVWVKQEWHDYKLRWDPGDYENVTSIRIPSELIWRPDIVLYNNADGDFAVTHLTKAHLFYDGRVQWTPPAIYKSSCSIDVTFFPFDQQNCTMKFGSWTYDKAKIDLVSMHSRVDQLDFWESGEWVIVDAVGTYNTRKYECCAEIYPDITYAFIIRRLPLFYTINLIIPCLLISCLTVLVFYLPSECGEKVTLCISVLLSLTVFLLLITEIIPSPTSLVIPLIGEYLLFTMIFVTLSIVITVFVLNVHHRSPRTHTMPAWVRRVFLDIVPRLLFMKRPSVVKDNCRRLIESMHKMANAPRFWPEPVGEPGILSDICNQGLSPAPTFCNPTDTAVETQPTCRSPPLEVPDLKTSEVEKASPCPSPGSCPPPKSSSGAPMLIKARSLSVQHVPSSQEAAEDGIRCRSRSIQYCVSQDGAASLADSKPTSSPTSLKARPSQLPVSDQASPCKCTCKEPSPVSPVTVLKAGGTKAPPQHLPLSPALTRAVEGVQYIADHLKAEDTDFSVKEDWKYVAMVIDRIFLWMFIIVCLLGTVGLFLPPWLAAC
Sequence of Neuronal acetylcholine receptor; alpha4/beta2 (Rattus norvegicus, UniProt P09483+P12390) (P12390 whole entry): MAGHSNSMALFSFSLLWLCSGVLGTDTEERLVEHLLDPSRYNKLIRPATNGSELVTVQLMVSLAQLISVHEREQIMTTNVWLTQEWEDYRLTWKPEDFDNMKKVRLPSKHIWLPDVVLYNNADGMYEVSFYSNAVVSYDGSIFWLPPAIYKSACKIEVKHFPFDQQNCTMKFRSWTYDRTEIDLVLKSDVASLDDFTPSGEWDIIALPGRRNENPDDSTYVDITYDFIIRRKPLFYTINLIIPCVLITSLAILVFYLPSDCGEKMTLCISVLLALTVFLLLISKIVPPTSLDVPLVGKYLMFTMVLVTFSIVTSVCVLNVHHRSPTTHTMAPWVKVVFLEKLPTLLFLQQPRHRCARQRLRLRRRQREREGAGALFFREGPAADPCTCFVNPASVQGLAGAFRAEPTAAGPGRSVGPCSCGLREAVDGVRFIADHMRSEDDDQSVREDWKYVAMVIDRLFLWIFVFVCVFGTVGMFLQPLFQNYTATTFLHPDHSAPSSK

[12] = target: Neuronal acetylcholine receptor subunit alpha-7 (Homo sapiens, UniProt P36544); assay: Activation of human alpha7 nAChR assessed as potentiation of submaximal response to nicotine induced current
Sequence of Neuronal acetylcholine receptor subunit alpha-7 (P36544 whole entry): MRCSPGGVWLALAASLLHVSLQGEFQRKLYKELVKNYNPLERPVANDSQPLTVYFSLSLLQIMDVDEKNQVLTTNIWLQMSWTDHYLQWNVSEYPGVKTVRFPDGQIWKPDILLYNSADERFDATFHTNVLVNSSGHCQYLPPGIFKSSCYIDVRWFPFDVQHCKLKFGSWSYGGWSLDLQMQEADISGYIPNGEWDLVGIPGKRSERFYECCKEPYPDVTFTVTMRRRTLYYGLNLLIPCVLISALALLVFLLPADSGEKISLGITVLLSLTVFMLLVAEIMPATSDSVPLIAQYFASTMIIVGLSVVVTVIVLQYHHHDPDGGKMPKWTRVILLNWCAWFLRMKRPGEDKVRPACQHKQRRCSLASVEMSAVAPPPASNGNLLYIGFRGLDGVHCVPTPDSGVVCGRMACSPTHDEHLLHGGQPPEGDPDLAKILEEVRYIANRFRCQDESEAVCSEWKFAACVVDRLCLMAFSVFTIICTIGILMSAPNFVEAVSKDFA

pEC50 [1]: < 4.00
Structure (SMILES): c1ccc(-c2cc(-c3cnn(C4CCNCC4)c3)on2)cc1

pEC50 [1]: 6.66
Efficacy [2]: 56%
Structure (SMILES): Fc1ccc(-c2cc(-c3cnn(C4CCNCC4)c3)on2)c(Cl)c1

pEC50 [1]: 7.32
Efficacy [2]: 60%
Structure (SMILES): Fc1cccc(Cl)c1-c1cc(-c2cnn(C3CCNCC3)c2)on1

pEC50 [1]: 6.64
Efficacy [2]: 47%
Structure (SMILES): Fc1cccc(-c2cc(-c3cnn(C4CCNCC4)c3)on2)c1Cl

pEC50 [1]: 6.39
Efficacy [2]: 73%
Structure (SMILES): Clc1cccc(Cl)c1-c1cc(-c2cnn(C3CCNCC3)c2)on1

pEC50 [1]: 6.70
Efficacy [2]: 50%
Structure (SMILES): Clc1cnccc1-c1cc(-c2cnn(C3CCNCC3)c2)on1

pEC50 [1]: 6.92
Efficacy [2]: 38%
pEC50 [3]: < 4.00
pEC50 [4]: < 4.00
Structure (SMILES): Clc1ccccc1-c1cc(-c2cnn(C3CCNCC3)c2)on1

pEC50 [1]: 6.57
Efficacy [2]: 29%
Structure (SMILES): Fc1ccc(Cl)c(-c2cc(-c3cnn(C4CCNCC4)c3)on2)c1

pEC50 [1]: 6.89
Efficacy [2]: 42%
Structure (SMILES): Clc1sccc1-c1cc(-c2cnn(C3CCNCC3)c2)on1

concentration at 1 h [5]: 5.2 µM
pEC50 [1]: 7.74
Activity [9]: inactive
Efficacy [2]: 71%
Activity [10]: Active
concentration at 1 h [6]: 130 nM
pEC50 [11]: 7.70
pEC50 [12]: < 4.00
concentration at 1 h [7]: 610 nM
Structure (SMILES): Cc1c(-c2cc(-c3ccccc3Cl)no2)cnn1C1CCNCC1

More lines, now with the values behind:

Structure (SMILES): Cc1c(-c2cc(-c3ccccc3)no2)cnn1C1CCNCC1
pEC50 [1]: 5.92
Efficacy [2]: 31%

Structure (SMILES): CN(Cc1cc(-c2ccccc2Cl)no1)C(=O)C1CCNCC1
pEC50 [1]: 6.46
Efficacy [2]: 41%
pEC50 [3]: < 4.00
pEC50 [4]: < 4.00

Structure (SMILES): Clc1ccccc1-c1cc(-c2cnc(C3CCNCC3)s2)on1
concentration at 1 h [5]: 8.5 µM
pEC50 [1]: 7.48
Efficacy [2]: 63%
concentration at 1 h [6]: 21 nM
concentration at 1 h [7]: 300 nM

Structure (SMILES): CCn1c(-c2cc(-c3c(F)cccc3Cl)no2)cnc1C1CCNCC1
efflux ratio [8]: > 10
pEC50 [1]: 8.52
Efficacy [2]: 87%

Structure (SMILES): Cc1c(-c2cc(-c3c(F)cccc3Cl)no2)cnn1C1CCNCC1
pEC50 [1]: 8.22
Efficacy [2]: 66%

Structure (SMILES): Cc1cc(-c2cnn(C3CCNCC3)c2)on1
pEC50 [1]: 5.89
Efficacy [2]: 19%

Structure (SMILES): c1nn(C2CCNCC2)cc1-c1cc(C2CCCCC2)no1
pEC50 [1]: 5.34
Efficacy [2]: 16%

Structure (SMILES): CCn1c(-c2cc(-c3c(F)cccc3Cl)no2)cnc1C1(F)CCNCC1
efflux ratio [8]: 1
concentration at 1 h [5]: 6.5 µM
pEC50 [1]: 8.52
Efficacy [2]: 74%
concentration at 1 h [6]: 29 nM
concentration at 1 h [7]: 600 nM

Structure (SMILES): Cn1c(-c2cc(-c3c(F)cccc3Cl)no2)cnc1C1CCNCC1
efflux ratio [8]: > 10
pEC50 [1]: 7.92
Efficacy [2]: 71%

Structure (SMILES): Cn1c(-c2cc(-c3c(F)cccc3Cl)no2)cnc1C1(F)CCNCC1
efflux ratio [8]: 1
pEC50 [1]: 7.47
Efficacy [2]: 68%
